Measurements as given in ChEMBL document CHEMBL4513216, “Probing the Open Global Health Chemical Diversity Library for Multistage-Active Starting Points for Next-Generation Antimalarials” (ACS Infect Dis, 2020).

Experiment: Toxicity liver stage against HepG2, at 10uM
Assay type: cell-based
Design: test concentration 10 uM, cell line HepG2-A16-CD81EGFP
Conditions: human, HepG2-A16-CD81EGFP cells; read-out: INHIBITION
Summary of the method: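 Uninfected HepG2-A16-CD81EGFP cells, 3 × 10^3 per well, 1536-well, plated on prespotted compound at 10 μM final, parasite-free screening media added to match infected plates; puromycin 10 μM positive, DMSO 0.5% negative; run in parallel with 48 h PbLuc assay at 37 °C, 5% CO2; viability by CellTiter-Glo luminescence, normalized to controls.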

| SMILES | cytotoxicity at 10 µM [%] |
| --- | --- |
| O=c1c2ccccc2nc2n1C(CSc1ccc(Br)cc1)CN2 (stereo not given) | 6.76 |
| N#Cc1c(F)cccc1N1CCC(NS(=O)(=O)c2cccs2)CC1 | -7.39 |
| COc1cc(CNCC(O)c2ccc(F)c(F)c2)cc2c1OCO2 (stereo not given) | -8.28 |
| COC(=O)[C@H](CC(C)C)NC(=O)c1snnc1-c1ccc(OC)cc1 | 10.1 |
| CC(=O)N1CCc2ccc(NC(=O)c3cn(C)nn3)cc2C1 | 5.45 |
| CSc1[nH]nc(NC(=O)c2cccs2)c1C#N | -1.04 |
| COc1ccc(-n2nnnc2C2(NCc3ccco3)CCCCC2)cc1 | 9.65 |
| CN1CCN(C(=O)[C@@H]2CN(C)C[C@]23COc2ccc(F)cc2C3=O)CC1 | 3.06 |
| O=S1(=O)NC2(CCCN(CCc3ccccc3)C2)COc2ccccc21 (stereo not given) | 7.47 |
| Cn1cc(CNCC(c2ccc(Cl)cc2)n2cccn2)cn1 (stereo not given) | 1.21 |
| CCOC(C)C(=O)Nc1ccnn1-c1ccccc1C (stereo not given) | -7.89 |
| COc1cccc(CCNC(=O)c2ccc(=O)n(C)c2)c1 | -9.08 |
| CCOc1cccc(CCNC(=O)NC2CCc3[nH]ncc3C2)n1 (stereo not given) | 8.95 |
| CC(Cn1cccn1)Nc1cnc2ccccc2n1 (stereo not given) | -7.67 |
| N#CCCN(Cc1ccco1)C(=O)C1CCCc2ccccc21 (stereo not given) | -4.27 |
| Cc1nn(CC(C)C)c(C)c1CC(=O)N1CCCC(CNS(C)(=O)=O)C1 (stereo not given) | 0.246 |
| CCOCCOCc1cccc(CNc2cncc(-n3cccn3)n2)c1 | 7.74 |
| CC(C)(C)OC(=O)NC(C)(C)c1noc(CSc2ccccn2)n1 | 9.18 |
| Cc1cc(S(=O)(=O)Nc2cccc(OC(F)F)c2)sc1C(=O)O | -0.229 |
| Cc1cccc(C(=O)N2CCCN(CCc3scnc3C)CC2)c1 | -2.52 |
| N#Cc1cc(NS(=O)(=O)CC2CCCCO2)ccc1F (stereo not given) | -14.1 |
| Cc1csc(N2CCN(Cc3cnc4c(c3)c(C)nn4C)CC2)n1 | -0.54 |
| Cn1cc(NC(=O)Nc2ccc3c(c2)OCO3)cn1 | -0.37 |

| SMILES | cytotoxicity at 10 µM [%] |
| --- | --- |
| COc1cc(OC)c(CNC(=O)NCC(=O)N2CCCC2)c(OC)c1 | 10.4 |
| Cc1nc(C)n(CC2CCCN(CCc3ccncc3)C2)n1 (stereo not given) | -23 |
| CNC(=O)[C@H]1C[C@@H]2CN(C(=O)c3cnc(C)cn3)C[C@@H]2N1C | -108 |
| CN(C)CC(=O)N1Cc2nc(C(=O)NCc3ccccc3)oc2C1 | -81.5 |
| CCN1CCc2nc(N3CCOCC3)nc(NC(C)C)c2C1 | -112 |
| Cc1nccn1CCCn1c(=O)cnc2ccccc21 | 1.53 |
| CCCc1cc(C(=O)N(Cc2cccnc2)C[C@@H]2CCC(=O)N2)no1 | 6.82 |
| O=C(CCc1cc2n(n1)CCCN(CCc1ccccc1)C2)NC1CC1 | 12 |
| COc1cccc(N2CCN(Cc3ccc4occc4c3)CC2=O)c1 | 24 |
| Cc1nsc(NC(=O)N2CCc3sccc3C2)n1 | 18.5 |
| CCc1nc(C)c(CN2CCOC(Cc3ccccc3Cl)C2)[nH]1 (stereo not given) | -0.527 |
| c1ccc2c(c1)nnn2CCCNC1CCOC2(CCOCC2)C1 (stereo not given) | -4.66 |
| Cc1cccc(=O)n1CCC(=O)N1CCC2(CC1)OCCCC2O (stereo not given) | -1.95 |
| Cc1ccccc1N1CCN(C(=O)Cn2ccnc2)CC1=O | -1.86 |
| CNC(=O)C(C)(C)NC(=O)c1cc(OCC2CCC2)cc(C(=O)OC)c1 | -8.97 |
| COCc1ccc(C(=O)NCCCNc2ccc(C(F)(F)F)cn2)cc1 | 2.13 |
| O=C(CCc1cccc(F)c1F)N1CCCC(n2cncn2)C1 (stereo not given) | -20.2 |
| O=C(c1ccco1)N1CC[C@@H]2O[C@H](COCCN3CCCC3)CC[C@@H]21 | -100 |
| Cc1ccc(CNC(c2cccc(F)c2)c2nccn2C)o1 (stereo not given) | 5.48 |
| Cc1cccc(COC[C@@H]2CC[C@H]3[C@H](CCN3C(=O)CC3CC3)O2)n1 | -64.8 |
| CN(C)CC1CN(Cc2ccc(F)cc2)Cc2nccn2C1 (stereo not given) | -71.1 |
| CC(C)C(N)CNS(=O)(=O)Cc1cccc2cccnc12 (stereo not given) | -9.32 |
